Activity calls are given as the source filed them. The calls are words filed in the database; no cut-off is given here.
How the values were obtained:
[1] = Antiproliferative activity against human DU145 cells after 72 hrs by WST-1 proliferation assay; format: functional, cell-based; conditions: DU-145, 72 h
Outline: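 Cells in RPMI-1640 (DU145, LNCaP, LNCaP-IL6+) or HAM's F-12 (PC3) with 10% FBS. DU145 and LNCaP-IL6+ seeded at 2 000 cells/well, LNCaP and PC3 at 5 000 cells/well, adhered 24 h, then exposed to compound for 72 h. WST-1 absorbance read at 450 nm with 630 nm reference. Background subtracted; expressed as percent of untreated cells.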

Plasma [2] = assay: Half life in human plasma assessed as formation of galiellalactone at 5 uM by LC-MS/MS analysis; format: ADME, cell-free
Outline: (§1)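 Plasma of each species incubated at 37 °C with compound at 5 µM initial, 1% DMSO, n=2. Simvastatin and eucatropine run as controls. Aliquots taken at 0, 5, 15, 30 and 60 min and quenched with acetonitrile containing internal standard, then analysed by LC-MS/MS.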

Plasma [3] = assay: Half life in rat plasma assessed as formation of galiellalactone at 5 uM by LC-MS/MS analysis; format: ADME, cell-free; outline: as §1
Plasma [4] = assay: Half life in mouse plasma assessed as formation of galiellalactone at 5 uM by LC-MS/MS analysis; format: ADME, cell-free; outline: as §1
Mus musculus [5] = assay: Tmax in mouse plasma assessed as galiellalactone level at 40 mg/kg, po by LC-MS/MS analysis; format: ADME, organism-based; conditions: in vivo
Mus musculus [6] = assay: Apparent half life in mouse plasma assessed as galiellalactone level at 40 mg/kg, po by LC-MS/MS analysis; format: ADME, organism-based; conditions: in vivo
Outline: (§2)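 Single dose to mice; oral, iv or ip as listed, in 5% DMSO/50 mM citrate buffer pH 4.0 (dosing solutions 0.5, 2 or 5 mg/mL). Oral dosing at 20 mL/kg. Terminal blood under barbiturate anaesthesia at eight time-points to 8 h, n=3 mice per time-point, EDTA plasma. Acetonitrile precipitation with internal standard, LC-MS/MS against plasma calibration lines. Non-compartmental analysis on mean data, trapezoidal AUC.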

Mus musculus [7] = assay: AUC (0 to t) in mouse plasma assessed as galiellalactone level at 40 mg/kg, po by LC-MS/MS analysis; format: ADME, organism-based; conditions: in vivo; outline: as §2
Mus musculus [8] = assay: Tmax in mouse plasma assessed as galiellalactone level at 100 mg/kg, po by LC-MS/MS analysis; format: ADME, organism-based; conditions: in vivo
Mus musculus [9] = assay: AUC (0 to t) in mouse plasma assessed as galiellalactone level at 100 mg/kg, po by LC-MS/MS analysis; format: ADME, organism-based; conditions: in vivo; outline: as §2
Mus musculus [10] = assay: AUC (0 to infinity) in mouse plasma assessed as galiellalactone level at 100 mg/kg, po by LC-MS/MS analysis; format: ADME, organism-based; parameters: dose 100 mg/kg, time infinity, route oral; conditions: in vivo; outline: as §2
Mus musculus [11] = assay: Toxicity in NMRI mouse xenografted with human DU145 cells assessed as weight loss at 40 mg/kg, po administered 5 times per week for 4 weeks measured on day 26 and day 29; format: organism-based, DU-145; conditions: in vivo, 672 h
Outline: (§3)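 Male NMRI-nude mice, 20 in total, were given 1.5 million DU145 cells subcutaneously in the flank. After 4 weeks they were split into two groups of 10. Each group was gavaged with 40 mg/kg or with vehicle (50 mM citrate buffer pH 4.0, 2% DMSO) daily, 5 times per week for 4 weeks. Body weight, behaviour, side effects and survival were monitored, and tumours were measured twice weekly by caliper.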

Mus musculus [12] = assay: Toxicity in NMRI mouse xenografted with human DU145 cells assessed as behavioral alterations at 40 mg/kg, po administered 5 times per week for 4 weeks measured on day 26 and day 29; format: organism-based, DU-145; conditions: in vivo, 672 h; outline: as §3
DU-145 = assay: Antiproliferative activity against human DU145 cells xenografted in NMRI nude mouse assessed as reduction in Ki67 ratio at 40 mg/kg, po administered 5 times per week for 4 weeks by Ki67 staining-based immunohistochemical analysis; format: functional, organism-based
Outline: (§4)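 Tumours from the oral DU145 xenograft study were fixed in formaldehyde and sectioned. IHC used the EnVision Flex kit with anti-Ki67 and anti-pSTAT3 antibodies, imaged at 10× bright field. Ki67 scored as Ki67-positive cells over total cells.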

[13] = Downregulation of MCL1 mRNA expression in human DU145 cells xenografted in NMRI nude mouse at 40 mg/kg, po administered 5 times per week for 4 weeks by qPCR analysis; format: functional, organism-based; conditions: DU-145
Outline: (§5)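 Half of each DU145 xenograft tumour was snap frozen for mRNA. MCL1 and BCL2 measured by quantitative real-time PCR: 10 min at 95°C, then 40 cycles of 95°C 15 s and 60°C 60 s. Comparative Ct method, normalized to HMBS and SDHA.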

[14] = Downregulation of BCL2 mRNA expression in human DU145 cells xenografted in NMRI nude mouse at 40 mg/kg, po administered 5 times per week for 4 weeks by qPCR analysis; format: functional, organism-based; conditions: DU-145; outline: as §5
Mus musculus [15] = assay: Effect on STAT3 phosphorylation in NMRI mouse xenografted with human DU145 cells at 40 mg/kg, po administered 5 times per week for 4 weeks by immunohistochemical analysis; format: functional, organism-based; conditions: DU-145; outline: as §4
Mus musculus [16] = assay: Toxicity in CD1 mouse assessed as change in body weight at 40 mg/kg, administered as single dose through oral gavage measured on day 1 (reference value: 33.5 +/- 4.34 g); format: organism-based; conditions: in vivo
Mus musculus [17] = assay: Toxicity in CD1 mouse assessed as change in body weight at 40 mg/kg, administered as single dose through oral gavage measured on day 4 (reference value: 34.68 +/- 4.71 g); format: organism-based; conditions: in vivo
Mus musculus [18] = assay: Toxicity in CD1 mouse assessed as change in body weight at 40 mg/kg, administered as single dose through oral gavage measured on day 8 (reference value: 32.28 +/- 4.42 g); format: organism-based; conditions: in vivo
Mus musculus [19] = assay: Toxicity in CD1 mouse assessed as change in body weight at 200 mg/kg, administered as single dose through oral gavage measured on day 1 (reference value: 33.5 +/- 4.34 g); format: organism-based; conditions: in vivo
Mus musculus [20] = assay: Toxicity in CD1 mouse assessed as change in body weight at 400 mg/kg, administered as single dose through oral gavage measured on day 4 (reference value: 34.68 +/- 4.71 g); format: organism-based; conditions: in vivo
Mus musculus [21] = assay: Toxicity in CD1 mouse assessed as change in body weight at 400 mg/kg, administered as single dose through oral gavage measured on day 8 (reference value: 32.28 +/- 4.42 g); format: organism-based; conditions: in vivo
Mus musculus [22] = assay: Cmax in mouse plasma assessed as galiellalactone level at 10 mg/kg, po by LC-MS/MS analysis; format: ADME, organism-based; parameters: dose 10 mg/kg, route oral; conditions: in vivo; outline: as §2
Mus musculus [23] = assay: AUC (0 to infinity) in mouse plasma assessed as galiellalactone level at 10 mg/kg, po by LC-MS/MS analysis; format: ADME, organism-based; parameters: dose 10 mg/kg, route oral, time infinity; conditions: in vivo; outline: as §2
[24] = Toxicity in CD1 mouse at 40 to 400 mg/kg, administered as single dose through oral gavage; format: organism-based; conditions: in vivo
Outline: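 Male CD1 mice, 7 weeks old (27.0–38.5 g), 5 per group, given one oral gavage dose of 40, 200 or 400 mg/kg as a solution in 50 mM citrate buffer pH 4.0 with 5% DMSO. Vehicle-only control group. Weighed at randomization, day 1 before dosing, day 4 and day 8 (study end). Clinical signs, clinical pathology and histopathology were assessed to set the MTD.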

COC(=O)[C@H](CS[C@H]1C2C(=O)O[C@@H]3CC[C@H](C[C@@H]1C)[C@]23O)NC(C)=O (stereo not given in full)
IC50 [1]: 4.81 µM | t1/2 (Plasma [2]): < 5 min | t1/2 (Plasma [3]): < 5 min | t1/2 (Plasma [4]): < 5 min | Tmax (Mus musculus [5]): 15 min | t1/2(app) (Mus musculus [6]): 180 min | AUCt (Mus musculus [7]): 213 µg/mL/min | Tmax (Mus musculus [8]): 15 min | AUCt (Mus musculus [9]): 676 µg/mL/min | AUC (Mus musculus [10]): 679 µg/mL/min | Activity (Mus musculus [11]): Non-toxic | Activity (Mus musculus [12]): Non-toxic | inhibition (DU-145): Active | Activity [13]: Active | Activity [14]: Active | Activity (Mus musculus [15]): inactive | Activity (Mus musculus [16]): 32.52 g | Activity (Mus musculus [17]): 33.68 g | Activity (Mus musculus [18]): 31.12 g | Activity (Mus musculus [19]): 33.56 g | Activity (Mus musculus [20]): 34.76 g | Activity (Mus musculus [21]): 32.1 g | Cmax (Mus musculus [22]): 1.893 µg/mL | AUC (Mus musculus [23]): 120 µg/mL/min | MTD [24]: 400 mg/kg
